The text below walks through data of ChEMBL document CHEMBL3868592, “Analogues of Marine Guanidine Alkaloids Are in Vitro Effective against Trypanosoma cruzi and Selectively Eliminate Leishmania (L.) infantum Intracellular Amastigotes” (J Nat Prod, 2016).

Data set [1] is described as follows: Selectivity index, ratio of CC50 for mouse NCTC-929 cells to IC50 for Leishmania infantum MHOM/BR/1972/LD amastigote forms infected in BALB/c mouse macrophages. The data set is classed as functional.
Data set [2] has as its system Leishmania infantum. In words: Antileishmanial activity against Leishmania infantum MHOM/BR/1972/LD amastigote forms infected in BALB/c mouse peritoneal macrophages assessed as reduction in parasite viability after 120 hrs by giemsa staining based light microscopy. The class given is functional. The gist of the method: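 BALB/c peritoneal macrophages seeded at 1×10^5/well for 24 h, then infected with hamster spleen-derived amastigotes (1:10 macrophage:amastigote, 24 h, 37 °C, 5% CO2). Compound exposure for 120 h, highest 100 μM. Cells MeOH-fixed and Giemsa-stained; infected macrophages counted out of 400 cells. IC50 from sigmoidal dose-response; at least two independent assays.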

Data set [3] has as its system Trypanosoma cruzi. In words: Antitrypanosomal activity against Trypanosoma cruzi Y trypomastigote forms infected in monkey LLC-MK2 cells assessed as reduction in parasite viability after 24 hrs by resazurin assay. The class given is functional, cell-based. Conditions: LLC-MK2, 24 h. The gist of the method: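 Y-strain trypomastigotes from LLC-MK2 cultures seeded at 1×10^6/well in RPMI-1640. Compounds up to 150 μM, 24 h at 37 °C, 5% CO2. Viability by resazurin (0.011% in PBS), read at 570 nm against drug-free and cell-free wells; 0.5% DMSO control. IC50 by sigmoidal dose-response curve fitting.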

Data set [4] can be described thus: Selectivity index, ratio of CC50 for mouse NCTC-929 cells to IC50 for Trypanosoma cruzi Y trypomastigote form infected in monkey LLC-MK2 cells. The class given is functional.
Data set [5] in a line: Cytotoxicity against mouse NCTC-929 cells assessed as decrease in cell viability after 48 hrs by MTT assay. The class given is toxicity. The essentials:
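NCTC clone 929 murine cells seeded at 6×10^4/well. Compound up to 150 μM for 48 h at 37 °C, 5% CO2. Viability read by MTT. CC50 from sigmoidal dose-response; mean of at least two independent experiments.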

The subject of data set [6] is Leishmania infantum. Description: Antileishmanial activity against Leishmania infantum MHOM/BR/1972/LD promastigote forms […] assessed as reduction in parasite viability after 48 hrs by MTT assay. The class given is functional. The gist of the method: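 Late-growth-phase promastigotes (passage 5) seeded at 1×10^6/well in M-199. Compounds dissolved in DMSO, tested up to 100 μM, 48 h at 24 °C. Viability by MTT, OD 570 nm, against drug-free (100%) and cell-free blank wells; 0.5% DMSO control. IC50 from sigmoidal dose-response curves; ≥2 independent assays.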

Data set [7] concerns Trypanosoma cruzi. In words: Potency index, ratio of benznidazole IC50 to compound IC50 for Trypanosoma cruzi Y trypomastigote forms infected in monkey LLC-MK2 cells. The class given is functional.

For orientation: IC50 means the concentration needed to halve the response being measured. One may read the CC50 as the concentration that lowers cell viability or growth by half.

`C[C@@H]1C[C@@H]2CC[C@@H]3C[C@H](CCCCO[Si](C(C)(C)C)(C(C)(C)C)C(C)(C)C)NC(=[NH+]1)N32.F[B-](F)(F)F`: the entries for the “Ratio CC50/IC50” value in data set [1] and in data set [4] were 4 and 16, respectively. For the same molecule, the concentration for half-maximal inhibition (IC50) was 18 µM with Leishmania infantum [2], 4 µM with Trypanosoma cruzi [3] and 7 µM with Leishmania infantum [6]. Moreover, the CC50 at 48 h in data set [5] came to 65 µM.

In the case of `CC(=O)OCCCC[C@H]1C[C@H]2CC[C@H]3C[C@@H](C)[NH+]=C(N1)N23.F[B-](F)(F)F`, the IC50 with Leishmania infantum [2] is above 100 µM; in the data set on Trypanosoma cruzi [3], 88 µM; in the data set on Leishmania infantum [6], above 100 µM. The “Ratio CC50/IC50” value in data set [4] is above 2. Further, the CC50 at 48 h in data set [5] was above 150 µM.

Take `CCCCCCCCCc1cc(CCCO)nc(N)n1`: the figures for the “Ratio CC50/IC50” value in data set [1] and in data set [4] were 8 and 5, respectively. Moreover, the half-maximal inhibitory concentration (IC50) turned out to be 5 µM with Leishmania infantum [2], 8 µM in the data set on Trypanosoma cruzi [3] and 42 µM in the data set on Leishmania infantum [6]. Besides, the cytotoxic concentration (CC50) at 48 h in data set [5] is 42 µM.

For `C[C@@H]1C[C@@H]2CC[C@@H]3C[C@H](CCCCO)NC(=N1)N32`, the IC50 in the data set on Leishmania infantum [2], with Trypanosoma cruzi [3] and in the data set on Leishmania infantum [6] was above 100 µM in each case. In addition, in data set [5], the half-maximal cytotoxic concentration (CC50) at 48 h was above 150 µM.

Take `C=CCOC(=O)C1=C(CCCCC[C@@H](C)O[Si](C(C)(C)C)(C(C)(C)C)C(C)(C)C)NC2=[N+]3[C@H](CC[C@@H]13)C[C@H](C)N2.CC(=O)[O-]`: the results for the “Ratio CC50/IC50” value in data set [1] and in data set [4] were 3 and 2, respectively. Besides, the IC50 with Leishmania infantum [2] was 0.8 µM; in the data set with Trypanosoma cruzi [3] it was 0.9 µM; in the data set on Leishmania infantum [6], above 100 µM. The “Ratio IC50” value with Trypanosoma cruzi [7] is 17. Moreover, the half-maximal cytotoxic concentration (CC50) at 48 h in data set [5] turned out to be 2 µM.

Consider `C[C@H](O)CCCCC[C@@H]1C[C@H]2CC[C@H]3C[C@@H](C)NC(=[NH+]1)N23.F[B-](F)(F)F`, for which the “Ratio CC50/IC50” value in data set [1] is listed as above 3. The IC50 in the data set with Leishmania infantum [2] is 49 µM; with Trypanosoma cruzi [3] it was above 100 µM; in the data set with Leishmania infantum [6], above 100 µM. In data set [5], the cytotoxic concentration (CC50) at 48 h was above 150 µM.

`CCCCCCCCCCCCCCCCOP(=O)([O-])OCC[N+](C)(C)C` [MILTEFOSINE]: the “Ratio CC50/IC50” value in data set [1] amounted to 7. In addition, in the data set on Leishmania infantum [2], the IC50 was found to be 17 µM. Further, the cytotoxic concentration (CC50) at 48 h in data set [5] was 122 µM.

As for `CC(C)=CCC/C(C)=C/CNC(=N)N.Cl`, the entries for the “Ratio CC50/IC50” value in data set [1] and in data set [4] were 6 and 3, respectively. Further, the figures for the concentration for half-maximal inhibition (IC50) in the data set on Leishmania infantum [2], in the data set on Trypanosoma cruzi [3] and with Leishmania infantum [6] were 19 µM, 35 µM and 9 µM, respectively. The CC50 at 48 h in data set [5] was 116 µM.

Take `CCCC(=O)OCCCC[C@H]1C[C@H]2CC[C@H]3C[C@@H](C)[NH+]=C(N1)N23.F[B-](F)(F)F`: the results for the IC50 in the data set with Leishmania infantum [2], in the data set with Trypanosoma cruzi [3] and in the data set on Leishmania infantum [6] were above 100 µM, 49 µM and above 100 µM, respectively. For the same molecule, the “Ratio CC50/IC50” value in data set [4] is on record as above 2. In data set [5], the CC50 at 48 h is above 150 µM.

Turning to `CCCCCCCCCC(=O)OCCCC[C@H]1C[C@H]2CC[C@H]3C[C@@H](C)[NH+]=C(N1)N23.F[B-](F)(F)F`, the concentration for half-maximal inhibition (IC50) in the data set on Leishmania infantum [2] is above 100 µM; in the data set on Trypanosoma cruzi [3] it was 4 µM; in the data set on Leishmania infantum [6], 59 µM. Also, the “Ratio IC50” value with Trypanosoma cruzi [7] came to 4. In data set [4], the “Ratio CC50/IC50” value came out at 28. Also, the cytotoxic concentration (CC50) at 48 h in data set [5] turned out to be 84 µM.

Regarding `CCCCCCCCC[C@@H]1C[C@@H]2CC[C@H]3C(C(=O)O)[C@@H](C)N=C(N1)N23.O=C(O)C(F)(F)F` (single isomer, unassigned; 15), the “Ratio CC50/IC50” value in data set [1] was found to be 3; in data set [4], 0.9. The 50% inhibitory concentration (IC50) in the data set with Leishmania infantum [2] turned out to be 24 µM; in the data set with Trypanosoma cruzi [3] it was 79 µM; with Leishmania infantum [6] it was 57 µM. For the same molecule, in data set [5], the half-maximal cytotoxic concentration (CC50) at 48 h came to 70 µM.

For the molecule `CCCCCCCCC[C@@H]1C[C@@H]2CC[C@H]3C(C(=O)O)[C@@H](C)N=C(N1)N23` (single isomer, unassigned; 16), the IC50 was above 100 µM with Leishmania infantum [2], 69 µM with Trypanosoma cruzi [3] and 47 µM with Leishmania infantum [6]. Also, the “Ratio CC50/IC50” value in data set [4] is reported as 0.9. In addition, the half-maximal cytotoxic concentration (CC50) at 48 h in data set [5] turned out to be 60 µM.

With `CCCCCC(=O)OCCCC[C@H]1C[C@H]2CC[C@H]3C[C@@H](C)[NH+]=C(N1)N23.F[B-](F)(F)F`, the IC50 in the data set on Leishmania infantum [2] is above 100 µM; with Trypanosoma cruzi [3] it was 22 µM; in the data set with Leishmania infantum [6], 109 µM. Besides, in data set [4], the “Ratio CC50/IC50” value is above 7. Also, in data set [5], the CC50 at 48 h is above 150 µM.

For `C[C@@H]1CCC[C@]2(CCN3CC[C@]4(CCC[C@@H](C)O4)NC3=N2)O1`, the IC50 in the data set with Leishmania infantum [2], with Trypanosoma cruzi [3] and in the data set on Leishmania infantum [6] was above 100 µM throughout. Also, the CC50 at 48 h in data set [5] was above 150 µM.

Consider `CCCCCCCCCCCC(=O)OCCCC[C@H]1C[C@H]2CC[C@H]3C[C@@H](C)[NH+]=C(N1)N23.F[B-](F)(F)F`, for which the figures for the IC50 in the data set on Leishmania infantum [2], with Trypanosoma cruzi [3] and in the data set on Leishmania infantum [6] were above 100 µM, 4 µM and 48 µM, respectively. Further, the “Ratio IC50” value in the data set on Trypanosoma cruzi [7] was 4. The “Ratio CC50/IC50” value in data set [4] amounted to 19. In data set [5], the half-maximal cytotoxic concentration (CC50) at 48 h amounted to 57 µM.

With `CCCCCCCC(=O)OCCCC[C@H]1C[C@H]2CC[C@H]3C[C@@H](C)[NH+]=C(N1)N23.F[B-](F)(F)F`, the values for the 50% inhibitory concentration (IC50) in the data set on Leishmania infantum [2], in the data set on Trypanosoma cruzi [3] and with Leishmania infantum [6] were above 100 µM, 8 µM and 53 µM, respectively. Besides, in data set [4], the “Ratio CC50/IC50” value was determined as 12. In addition, the CC50 at 48 h in data set [5] was 100 µM.

As for `O=C(Cn1ccnc1[N+](=O)[O-])NCc1ccccc1` [BENZNIDAZOLE], the half-maximal inhibitory concentration (IC50) with Trypanosoma cruzi [3] was 16 µM. Further, the “Ratio CC50/IC50” value in data set [4] was above 9. For the same molecule, the 50% cytotoxic concentration (CC50) at 48 h in data set [5] is above 150 µM.

Consider `C1CC[C@]2(C[C@H]3CC[C@H]4C[C@@]5(CCCCO5)[NH+]=C(N2)N34)OC1.F[B-](F)(F)F`, for which the “Ratio CC50/IC50” value in data set [1] is on record as above 19. Besides, the IC50 is 8 µM in the data set with Leishmania infantum [2], above 100 µM in the data set on Trypanosoma cruzi [3] and above 100 µM with Leishmania infantum [6]. Moreover, the CC50 at 48 h in data set [5] was above 150 µM.
